Laboratory results: ChEMBL document CHEMBL3632476, “Novel spirobicyclic artemisinin analogues (artemalogues): Synthesis and antitumor activities” (Eur J Med Chem, 2015)

Columns and labels:
[1] = Cytotoxicity against human KB cells assessed as inhibition of cell proliferation after 72 hrs by SRB assay; type: functional, cell-based
Summary of the method: (§1)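 SRB assay. Cells were seeded, cultured overnight, then exposed to a gradient of agent concentrations for 72 h. Absorbance was read at 560 nm.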

[2] = Cytotoxicity against human KB/VCR cells assessed as inhibition of cell proliferation after 72 hrs by SRB assay; type: functional, cell-based; summary of the method: as §1
A549 [3] = test: Cytotoxicity against human A549 cells assessed as inhibition of cell proliferation after 72 hrs by SRB assay; type: functional, cell-based; conditions: A549, 72 h; summary of the method: as §1
A549 [4] = test: Selectivity index, ratio of IC50 for human A549 cells to IC50 for human KB cells; type: functional
KB [5] = test: Selectivity index, ratio of IC50 for human KB/VCR cells to IC50 for human KB cells; type: functional
[6] = Potency index, ratio of IC50 for artemisinin to IC50 for test compound against human KB/VCR cells; type: functional
A549 [7] = test: Potency index, ratio of IC50 for artemisinin to IC50 for test compound against human A549 cells; type: functional
KB [8] = test: Potency index, ratio of IC50 for artemisinin to IC50 for test compound against human KB cells; type: functional
HepG2 = test: Cytotoxicity against human HepG2 cells by MTT assay; type: functional, cell-based
L1210 = test: Cytotoxicity against mouse L1210 cells by MTT assay; type: functional, cell-based

SMILES	IC50 [1] [µM]	IC50 [2] [µM]	IC50 (A549 [3]) [µM]	also measured
COc1ccc(C2=NO[C@@]3(C2)C(=O)O[C@@H]2O[C@@]4(C)CC[C@H]5[C@H](C)CC[C@@H]3[C@@]25OO4)cc1	> 20	> 20	> 20	–
C[C@@H]1CC[C@@H]2[C@]34OO[C@](C)(CC[C@@H]13)O[C@H]4OC(=O)[C@@]21CC(c2ccccc2)=NO1	> 20	> 20	> 20	–
C[C@@H]1CC[C@@H]2[C@]34OO[C@](C)(CC[C@@H]13)O[C@H]4OC(=O)[C@@]21CC(c2ccc(Cl)cc2)=NO1	13.9	14	> 20	–
C[C@@H]1CC[C@@H]2[C@]34OO[C@](C)(CC[C@@H]13)O[C@H]4OC(=O)[C@@]21CC(c2c(Cl)cccc2Cl)=NO1	> 20	> 20	> 20	–
COc1ccc(C2=NO[C@@]3(C2)C(=O)O[C@@H]2O[C@@]4(C)CC[C@H]5[C@H](C)CC[C@@H]3[C@@]25OO4)cc1OC	> 20	> 20	> 20	–
COc1cc(C2=NO[C@@]3(C2)C(=O)O[C@@H]2O[C@@]4(C)CC[C@H]5[C@H](C)CC[C@@H]3[C@@]25OO4)cc(OC)c1OC	> 20	> 20	> 20	–
COC(=O)c1ccc(C2=NO[C@@]3(C2)C(=O)O[C@@H]2O[C@@]4(C)CC[C@H]5[C@H](C)CC[C@@H]3[C@@]25OO4)cc1	> 20	> 20	–	–
C[C@@H]1CC[C@@H]2[C@]34OO[C@](C)(CC[C@@H]13)O[C@H]4OC(=O)[C@@]21C[C@@H]2c3ccccc3CCN2O1	2.91	14	9.93	Ratio IC50 (A549 [4]): 3; Ratio IC50 (KB [5]): 3
C[C@@H]1CC[C@@H]2[C@]34OO[C@](C)(CC[C@@H]13)O[C@H]4OC(=O)[C@@]21C[C@H]2c3ccccc3CCN2O1	> 20	> 20	–	–
COc1ccc2c(c1)CCN1O[C@@]3(C[C@H]21)C(=O)O[C@@H]1O[C@@]2(C)CC[C@H]4[C@H](C)CC[C@@H]3[C@@]14OO2	1.47	3.16	5.01	Ratio IC50 [6]: 4; Ratio IC50 (A549 [7]): 4; Ratio IC50 (KB [8]): 4
COc1ccc2c(c1)CCN1O[C@@]3(C[C@@H]21)C(=O)O[C@@H]1O[C@@]2(C)CC[C@H]4[C@H](C)CC[C@@H]3[C@@]14OO2	> 20	> 20	–	–
COc1cc2c(cc1OC)[C@H]1C[C@]3(ON1CC2)C(=O)O[C@@H]1O[C@@]2(C)CC[C@H]4[C@H](C)CC[C@@H]3[C@@]14OO2	2.53	2.35	4.69	–
COc1cc2c(cc1OC)[C@@H]1C[C@]3(ON1CC2)C(=O)O[C@@H]1O[C@@]2(C)CC[C@H]4[C@H](C)CC[C@@H]3[C@@]14OO2	> 20	> 20	> 20	–
C[C@@H]1CC[C@@H]2[C@]34OO[C@](C)(CC[C@@H]13)O[C@H]4OC(=O)[C@@]21C[C@@H]2CCCN2O1	2.34	3.35	10.5	–
C[C@@H]1CC[C@@H]2[C@]34OO[C@](C)(CC[C@@H]13)O[C@H]4OC(=O)[C@@]21C[C@@H]2COCCN2O1	> 20	> 20	–	–
CO[C@H]1O[C@@H]2O[C@@]3(C)CC[C@H]4[C@H](C)CC[C@@H]([C@]15CC(c1ccc(Cl)cc1)=NO5)[C@@]24OO3	> 20	> 20	–	–
CO[C@@H]1O[C@@H]2O[C@@]3(C)CC[C@H]4[C@H](C)CC[C@@H]([C@]15CC(c1ccc(Cl)cc1)=NO5)[C@@]24OO3	> 20	> 20	–	–

SMILES	IC50 [1] [µM]	IC50 [2] [µM]	IC50 (A549 [3]) [µM]	also measured
CO[C@H]1O[C@@H]2O[C@@]3(C)CC[C@H]4[C@H](C)CC[C@@H]([C@]15CC(c1c(Cl)cccc1Cl)=NO5)[C@@]24OO3	5.29	5.06	14.4	–
CO[C@@H]1O[C@@H]2O[C@@]3(C)CC[C@H]4[C@H](C)CC[C@@H]([C@]15CC(c1c(Cl)cccc1Cl)=NO5)[C@@]24OO3	> 20	> 20	> 20	–
COc1ccc2c(c1)CCN1O[C@@]3(C[C@H]21)[C@@H](OC)O[C@@H]1O[C@@]2(C)CC[C@H]4[C@H](C)CC[C@@H]3[C@@]14OO2	> 20	> 20	> 20	–
COc1ccc2c(c1)CCN1O[C@@]3(C[C@H]21)[C@H](OC)O[C@@H]1O[C@@]2(C)CC[C@H]4[C@H](C)CC[C@@H]3[C@@]14OO2	> 20	> 20	> 20	–
CCO[C@H]1O[C@@H]2O[C@@]3(C)CC[C@H]4[C@H](C)CC[C@@H]([C@]15C[C@@H]1c6ccc(OC)cc6CCN1O5)[C@@]24OO3	> 20	> 20	> 20	–
CCO[C@@H]1O[C@@H]2O[C@@]3(C)CC[C@H]4[C@H](C)CC[C@@H]([C@]15C[C@@H]1c6ccc(OC)cc6CCN1O5)[C@@]24OO3	> 20	> 20	> 20	–
COc1ccc2c(c1)CCN1O[C@@]3(C[C@H]21)[C@@H](F)O[C@@H]1O[C@@]2(C)CC[C@H]4[C@H](C)CC[C@@H]3[C@@]14OO2	> 20	> 20	–	–
COc1ccc2c(c1)CCN1O[C@@]3(C[C@H]21)[C@H](F)O[C@@H]1O[C@@]2(C)CC[C@H]4[C@H](C)CC[C@@H]3[C@@]14OO2	> 20	> 20	–	–
COc1ccc2c(c1)CCN1O[C@@]3(C[C@H]21)[C@@H](OCCN1CCOCC1)O[C@@H]1O[C@@]2(C)CC[C@H]4[C@H](C)CC[C@@H]3[C@@]14OO2	> 20	> 20	> 20	–
COc1ccc2c(c1)CCN1O[C@@]3(C[C@H]21)[C@@H](OCCN1CCN(C)CC1)O[C@@H]1O[C@@]2(C)CC[C@H]4[C@H](C)CC[C@@H]3[C@@]14OO2	17.9	16.9	> 20	–
COc1ccc2c(c1)CCN1O[C@@]3(C[C@H]21)C(=O)O[C@@H]1O[C@@]2(C)CC[C@H]4[C@H](C)CC[C@@H]3[C@@]14O2	15.4	13.4	–	–
COc1ccc2c(c1)CCN1O[C@@]3(C[C@@H]21)C(=O)O[C@@H]1O[C@@]2(C)CC[C@H]4[C@H](C)CC[C@@H]3[C@@]14O2	> 20	> 20	–	–
CCCCCCCCCCCCCCNC(=O)C[C@H]1O[C@@H]2O[C@@]3(C)CC[C@H]4[C@H](C)CC[C@@H]([C@H]1C)[C@@]24OO3	–	–	–	IC50 (HepG2): 0.46 µM
C[C@H]1[C@@H](O[C@H](C#N)c2ccc(Br)cc2)O[C@@H]2O[C@@]3(C)CC[C@H]4[C@H](C)CC[C@@H]1[C@@]24OO3	–	–	–	IC50 (L1210): 0.01 µM
C[C@@H]1CC[C@H]2[C@@H](C)C(=O)O[C@@H]3O[C@@]4(C)CC[C@@H]1[C@]32OO4 [ARTEMISININ]	> 20	> 20	> 20	–
CC[C@]1(O)C[C@H]2CN(CCc3c([nH]c4ccccc34)[C@@](C(=O)OC)(c3cc4c(cc3OC)N(C=O)[C@H]3[C@@](O)(C(=O)OC)[C@H](OC(C)=O)[C@]5(CC)C=CCN6CC[C@]43[C@@H]65)C2)C1 [VINCRISTINE]	0.00087	0.387	0.0368	–
